# Assay results: the M2OR odorant receptor database
# Changes are numbered by the printed parent chain.
# What was measured:
# Conditions in all cases: stereoisomer not certain
# OR1L3 (Homo sapiens) = target: T1, OR1L3 (Homo sapiens) (UniProt Q8NH93)
# T1 sequence (whole entry): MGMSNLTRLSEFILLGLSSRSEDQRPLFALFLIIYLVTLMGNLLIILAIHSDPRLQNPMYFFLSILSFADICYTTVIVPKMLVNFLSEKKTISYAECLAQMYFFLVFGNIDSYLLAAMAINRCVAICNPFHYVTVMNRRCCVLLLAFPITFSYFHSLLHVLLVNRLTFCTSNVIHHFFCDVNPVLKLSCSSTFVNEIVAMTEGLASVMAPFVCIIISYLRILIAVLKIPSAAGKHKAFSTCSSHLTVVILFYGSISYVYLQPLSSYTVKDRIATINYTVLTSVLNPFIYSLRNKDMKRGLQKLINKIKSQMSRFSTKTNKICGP
# Procedure, shortened: (§1)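 Each entry records the cell line, G-protein, co-transfected protein and tags used. Methods varied with the source, often transient luciferase assays in mammalian cell lines. A receptor–molecule pair is called responsive (active) if the original authors judged its signal statistically different from baseline and non-responsive (inactive) otherwise.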
# OR1L4 (Homo sapiens) = target: T2, OR1L4 (Homo sapiens) (UniProt Q8NGR5)
# T2 sequence (whole entry): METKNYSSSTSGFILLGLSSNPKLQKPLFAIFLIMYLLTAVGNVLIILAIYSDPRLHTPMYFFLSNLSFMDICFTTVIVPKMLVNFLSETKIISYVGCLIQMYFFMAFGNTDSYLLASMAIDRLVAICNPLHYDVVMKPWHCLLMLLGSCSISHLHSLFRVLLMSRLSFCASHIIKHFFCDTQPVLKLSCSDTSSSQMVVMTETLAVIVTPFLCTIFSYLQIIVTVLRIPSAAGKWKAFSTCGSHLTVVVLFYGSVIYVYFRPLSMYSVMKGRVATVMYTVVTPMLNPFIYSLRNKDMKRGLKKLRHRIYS
# Procedure, shortened: as §1
# OR1L6 (Homo sapiens) = target: T3, OR1L6 (Homo sapiens) (UniProt Q8NGR2)
# T3 sequence (whole entry): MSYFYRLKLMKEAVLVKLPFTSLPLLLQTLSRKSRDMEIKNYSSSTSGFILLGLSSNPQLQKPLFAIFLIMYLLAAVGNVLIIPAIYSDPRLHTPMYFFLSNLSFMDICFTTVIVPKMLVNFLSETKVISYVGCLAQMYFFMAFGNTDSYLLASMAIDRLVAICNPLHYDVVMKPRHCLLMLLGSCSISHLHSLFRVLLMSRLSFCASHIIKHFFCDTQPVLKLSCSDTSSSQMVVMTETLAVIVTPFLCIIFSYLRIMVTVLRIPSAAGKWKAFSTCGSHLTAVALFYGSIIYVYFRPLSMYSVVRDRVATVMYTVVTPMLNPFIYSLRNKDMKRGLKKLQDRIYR
# Procedure, shortened: as §1
# OR1L8 (Homo sapiens) = target: T4, OR1L8 (Homo sapiens) (UniProt Q8NGR8)
# T4 sequence (whole entry): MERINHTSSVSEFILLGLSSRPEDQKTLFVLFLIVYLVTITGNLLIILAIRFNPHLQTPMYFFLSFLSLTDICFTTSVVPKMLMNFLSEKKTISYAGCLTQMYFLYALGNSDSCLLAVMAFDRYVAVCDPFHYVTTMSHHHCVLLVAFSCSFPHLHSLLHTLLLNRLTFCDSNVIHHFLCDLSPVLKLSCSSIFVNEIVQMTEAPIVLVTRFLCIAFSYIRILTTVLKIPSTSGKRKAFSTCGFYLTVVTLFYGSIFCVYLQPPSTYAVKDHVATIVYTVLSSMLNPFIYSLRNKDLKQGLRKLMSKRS
# Procedure, shortened: as §1
# OR1M1 (Homo sapiens) = target: T5, OR1M1 (Homo sapiens) (UniProt Q8NGA1)
# T5 sequence (whole entry): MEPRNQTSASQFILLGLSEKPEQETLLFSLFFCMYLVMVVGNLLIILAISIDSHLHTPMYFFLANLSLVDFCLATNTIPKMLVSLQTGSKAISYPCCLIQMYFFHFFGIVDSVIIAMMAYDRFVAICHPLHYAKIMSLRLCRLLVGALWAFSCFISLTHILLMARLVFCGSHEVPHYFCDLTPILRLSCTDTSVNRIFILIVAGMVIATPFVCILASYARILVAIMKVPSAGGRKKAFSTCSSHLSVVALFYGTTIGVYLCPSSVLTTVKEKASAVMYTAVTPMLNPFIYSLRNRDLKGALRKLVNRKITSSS
# Procedure, shortened: as §1
# OR1N1 (Homo sapiens) = target: T6, OR1N1 (Homo sapiens) (UniProt Q8NGS0)
# T6 sequence (whole entry): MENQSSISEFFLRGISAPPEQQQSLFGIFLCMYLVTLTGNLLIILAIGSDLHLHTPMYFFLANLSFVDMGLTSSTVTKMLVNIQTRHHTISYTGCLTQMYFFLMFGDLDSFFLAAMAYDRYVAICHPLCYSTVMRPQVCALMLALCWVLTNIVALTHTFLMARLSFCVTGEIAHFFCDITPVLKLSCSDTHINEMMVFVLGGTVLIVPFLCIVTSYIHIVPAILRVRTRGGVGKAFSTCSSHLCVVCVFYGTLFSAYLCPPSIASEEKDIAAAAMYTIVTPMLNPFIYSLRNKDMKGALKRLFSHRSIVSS
# Procedure, shortened: as §1
# OR1L4 = test system: T7, OR1L4
# T7 sequence (whole entry): T2 sequence (whole entry) with G234R
# Procedure, shortened: as §1
# OR1L6 = test system: T8, OR1L6
# T8 sequence (whole entry): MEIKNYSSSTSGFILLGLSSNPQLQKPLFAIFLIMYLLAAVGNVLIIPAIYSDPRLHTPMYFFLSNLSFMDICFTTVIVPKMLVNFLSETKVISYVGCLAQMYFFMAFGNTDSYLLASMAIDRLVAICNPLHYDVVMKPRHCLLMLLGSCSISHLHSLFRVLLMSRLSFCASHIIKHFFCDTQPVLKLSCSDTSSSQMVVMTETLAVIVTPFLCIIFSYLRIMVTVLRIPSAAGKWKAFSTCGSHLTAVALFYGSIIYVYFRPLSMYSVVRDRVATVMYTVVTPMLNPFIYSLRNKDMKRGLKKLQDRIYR
# Procedure, shortened: as §1
# OR1L8 T27P R211P = test system: T9, OR1L8 T27P R211P
# T9 sequence (whole entry): T4 sequence (whole entry) with T27P, R211P
# Procedure, shortened: as §1
# OR1N2 W37R = test system: T10, OR1N2 W37R
# T10 sequence (whole entry): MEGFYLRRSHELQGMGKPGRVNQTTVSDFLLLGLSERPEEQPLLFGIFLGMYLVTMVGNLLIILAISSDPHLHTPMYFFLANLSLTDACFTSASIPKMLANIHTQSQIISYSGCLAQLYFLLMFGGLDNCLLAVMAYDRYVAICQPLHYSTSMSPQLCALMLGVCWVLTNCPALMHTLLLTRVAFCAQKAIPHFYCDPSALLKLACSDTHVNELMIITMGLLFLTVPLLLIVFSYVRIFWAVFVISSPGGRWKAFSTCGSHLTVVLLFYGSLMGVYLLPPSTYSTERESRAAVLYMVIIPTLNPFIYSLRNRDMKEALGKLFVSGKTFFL
# Procedure, shortened: as §1
structure (smiles),measurement,setting,value
Cc1ccc(C(C)C)cc1O,odorant receptor agonist call,OR1L3 (Homo sapiens),inactive
CCCCCC1C(=O)CCC1CC(=O)OC (stereo not given),odorant receptor agonist call,OR1L3 (Homo sapiens),inactive
COc1ccc(C)cc1,odorant receptor agonist call,OR1L3 (Homo sapiens),inactive
CCOC(=O)CC1(C)OCCO1,odorant receptor agonist call,OR1L3 (Homo sapiens),inactive
CC1CC(C)(c2ccccc2)CO1 (stereo not given),odorant receptor agonist call,OR1L3 (Homo sapiens),inactive
CCCCC1CCC(=O)O1 (stereo not given),odorant receptor agonist call,OR1L3 (Homo sapiens),inactive
CCC(=O)C=CC1C(C)=CCCC1(C)C (stereo not given),odorant receptor agonist call,OR1L3 (Homo sapiens),inactive
COC1CC2CC1C1CC(C=O)CC21 (stereo not given),odorant receptor agonist call,OR1L3 (Homo sapiens),inactive
C=CC(C)(O)CCC=C(C)CCC=C(C)C (stereo not given),odorant receptor agonist call,OR1L3 (Homo sapiens),inactive
CC(C)(C)C1CCCCC1OCCCCO (stereo not given),odorant receptor agonist call,OR1L3 (Homo sapiens),inactive
CC(CC=O)c1ccc(C(C)(C)C)cc1 (stereo not given),odorant receptor agonist call,OR1L3 (Homo sapiens),inactive
CC=CC(=O)C1C(C)=CCCC1(C)C (stereo not given),odorant receptor agonist call,OR1L3 (Homo sapiens),active
CCCCCC1COCCC1OC(C)=O (stereo not given),odorant receptor agonist call,OR1L3 (Homo sapiens),inactive
CCCCCCCCC(OC(C)=O)OC(C)=O,odorant receptor agonist call,OR1L3 (Homo sapiens),inactive
CC1=CCC2CC1C2(C)C (stereo not given),odorant receptor agonist call,OR1L3 (Homo sapiens),inactive
CC(=O)C=CC1=C(C)CCCC1(C)C,odorant receptor agonist call,OR1L3 (Homo sapiens),inactive
CCCC(C)C(=O)OCC (stereo not given),odorant receptor agonist call,OR1L3 (Homo sapiens),inactive
CCC=C(C)C(O)CCCCC (stereo not given),odorant receptor agonist call,OR1L3 (Homo sapiens),inactive
CCc1ccc(CC(C)(C)C=O)cc1,odorant receptor agonist call,OR1L3 (Homo sapiens),inactive
CC(=O)OCc1ccccc1,odorant receptor agonist call,OR1L3 (Homo sapiens),inactive
OCc1ccccc1,odorant receptor agonist call,OR1L3 (Homo sapiens),inactive
C=CCOC(=O)COCCC(C)C,odorant receptor agonist call,OR1L3 (Homo sapiens),inactive
CCCCC(S)C(C)CO (stereo not given),odorant receptor agonist call,OR1L3 (Homo sapiens),inactive
same,odorant receptor agonist call,OR1L4 (Homo sapiens),inactive
same,odorant receptor agonist call,OR1L6 (Homo sapiens),inactive
same,odorant receptor agonist call,OR1L8 (Homo sapiens),inactive
same,odorant receptor agonist call,OR1M1 (Homo sapiens),inactive
same,odorant receptor agonist call,OR1N1 (Homo sapiens),inactive
CC(C)=CCCC(C)CC=O (stereo not given),odorant receptor agonist call,OR1L3 (Homo sapiens),inactive
CCCCCC(=O)C(C)C(C)=O (stereo not given),odorant receptor agonist call,OR1L3 (Homo sapiens),inactive
same,odorant receptor agonist call,OR1L4 (Homo sapiens),inactive
same,odorant receptor agonist call,OR1L6 (Homo sapiens),inactive
same,odorant receptor agonist call,OR1L8 (Homo sapiens),inactive
same,odorant receptor agonist call,OR1M1 (Homo sapiens),inactive
same,odorant receptor agonist call,OR1N1 (Homo sapiens),inactive
CC(C)=CCCC(C)=CCO,odorant receptor agonist call,OR1L3 (Homo sapiens),inactive
CC1=NC(C)C(C)S1 (stereo not given),odorant receptor agonist call,OR1L3 (Homo sapiens),inactive
same,odorant receptor agonist call,OR1L4 (Homo sapiens),inactive
same,odorant receptor agonist call,OR1L4,inactive
same,odorant receptor agonist call,OR1L6,inactive
same,odorant receptor agonist call,OR1L8 (Homo sapiens),inactive
same,odorant receptor agonist call,OR1L8 T27P R211P,inactive
same,odorant receptor agonist call,OR1M1 (Homo sapiens),inactive
same,odorant receptor agonist call,OR1N1 (Homo sapiens),inactive
same,odorant receptor agonist call,OR1N2 W37R,inactive
